The source of these data is ChEMBL document CHEMBL3120066, “Discovery of a novel class of potent HCV NS4B inhibitors: SAR studies on piperazinone derivatives” (J Med Chem, 2014).

The structures appear in SMILES notation. ≈ marks a conversion by molar mass, not a printed value. Calls of active or inactive are those of the source.

Data set [1] relates to Hepatitis C virus. Nature of the data set: Antiviral activity against HCV1a infected in clone A and ET-lunet cells assessed as inhibition of viral replication after 4 days by RT-PCR analysis. Type of data set: functional, organism-based, Hepacivirus hominis. To be noted: subtype 1a, 96 h. Summed up: (§1)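 Run in HCV genotype 1a and 1b replicon cells; each reported value is the mean of n = 2 independent determinations.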

Data set [2] has as its system Hepatitis C virus. The experiment in a line: Antiviral activity against HCV1b infected in clone A and ET-lunet cells assessed as inhibition of viral replication after 4 days by RT-PCR analysis. It is filed as functional, organism-based, Hepacivirus hominis. The conditions noted are these: genotype 1b, 96 h. An outline of the steps: as §1
The nature of data set [3]: Half life in human liver microsomes. It is filed as ADME. For orientation: Microsomes from liver hold many membrane-bound enzymes, among them those of drug oxidation.
A short description of data set [4]: Cytotoxicity against human HepG2 cells after 8 days by MTS assay. It is filed as cell-based.
Data set [5] is described as follows: Cytotoxicity against human CEM cells after 8 days by MTS assay. Type of data set: cell-based. To be noted: CEM cells (CCRF-CEM). Background: Tetrazolium assays rely on reduction of a dye to a coloured formazan, in cell work by metabolically active cells.
A short description of data set [6]: Cytotoxicity against human HuH7 cells after 8 days by MTS assay. It is filed as cell-based, Huh-7.
Data set [7] can be described thus: Cytotoxicity against human BxPC3 cells after 8 days by MTS assay. It is filed as cell-based, BXPC-3.
A short description of data set [8]: Solubility of the compound at pH 4. Type of data set: physicochemical. The conditions noted are these: buffer.
Data set [9] is described as follows: Solubility of the compound at pH 7.4. The conditions noted are these: buffer. It is filed as physicochemical.
The target in another data set is Cytochrome P450 3A4 (Homo sapiens, UniProt P08684). Nature of the data set: Inhibition of CYP3A4 (unknown origin) up to 10 uM. Type of data set: ADME.
Cytochrome P450 3A4, sequence (P08684 whole entry): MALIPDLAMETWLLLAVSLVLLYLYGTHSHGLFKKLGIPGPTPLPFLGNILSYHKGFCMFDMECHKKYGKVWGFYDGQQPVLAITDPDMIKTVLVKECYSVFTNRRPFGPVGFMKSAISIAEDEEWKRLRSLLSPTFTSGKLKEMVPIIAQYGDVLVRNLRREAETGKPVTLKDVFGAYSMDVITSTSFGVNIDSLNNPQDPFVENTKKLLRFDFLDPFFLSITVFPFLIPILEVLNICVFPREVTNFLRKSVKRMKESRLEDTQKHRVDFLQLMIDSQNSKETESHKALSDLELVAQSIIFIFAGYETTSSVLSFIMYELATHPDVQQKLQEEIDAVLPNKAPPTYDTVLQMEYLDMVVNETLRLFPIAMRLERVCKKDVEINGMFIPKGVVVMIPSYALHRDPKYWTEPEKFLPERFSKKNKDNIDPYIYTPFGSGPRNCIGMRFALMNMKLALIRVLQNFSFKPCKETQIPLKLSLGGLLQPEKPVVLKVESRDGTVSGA
Data set [10] relates to Hepatitis C virus. Nature of the data set: Antiviral activity against HCV2 assessed as inhibition of viral replication. To be noted: Hepacivirus hominis; type 2. Type of data set: functional, organism-based.
The target of the next data set is Cytochrome P450 2C9 (Homo sapiens, UniProt P11712). The experiment in a line: Inhibition of CYP2C9 (unknown origin) up to 10 uM. Type of data set: ADME.
Cytochrome P450 2C9, sequence (P11712 whole entry): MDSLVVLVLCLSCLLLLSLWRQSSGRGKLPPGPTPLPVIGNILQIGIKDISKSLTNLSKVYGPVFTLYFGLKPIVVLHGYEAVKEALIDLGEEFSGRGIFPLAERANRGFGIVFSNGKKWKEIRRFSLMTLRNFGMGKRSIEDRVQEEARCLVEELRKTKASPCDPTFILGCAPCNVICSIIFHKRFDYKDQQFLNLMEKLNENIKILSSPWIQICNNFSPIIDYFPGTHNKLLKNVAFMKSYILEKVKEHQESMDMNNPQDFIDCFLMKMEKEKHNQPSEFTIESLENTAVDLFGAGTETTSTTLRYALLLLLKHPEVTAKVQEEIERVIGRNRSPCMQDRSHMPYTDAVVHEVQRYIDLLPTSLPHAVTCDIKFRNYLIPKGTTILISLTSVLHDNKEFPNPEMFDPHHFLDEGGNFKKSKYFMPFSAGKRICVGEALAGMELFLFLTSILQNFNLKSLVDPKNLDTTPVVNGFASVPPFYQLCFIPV
The target in another data set is Cytochrome P450 2D6 (Homo sapiens, UniProt P10635). Nature of the data set: Inhibition of CYP2D6 (unknown origin) up to 10 uM. Type of data set: ADME.
Cytochrome P450 2D6, sequence (P10635 whole entry): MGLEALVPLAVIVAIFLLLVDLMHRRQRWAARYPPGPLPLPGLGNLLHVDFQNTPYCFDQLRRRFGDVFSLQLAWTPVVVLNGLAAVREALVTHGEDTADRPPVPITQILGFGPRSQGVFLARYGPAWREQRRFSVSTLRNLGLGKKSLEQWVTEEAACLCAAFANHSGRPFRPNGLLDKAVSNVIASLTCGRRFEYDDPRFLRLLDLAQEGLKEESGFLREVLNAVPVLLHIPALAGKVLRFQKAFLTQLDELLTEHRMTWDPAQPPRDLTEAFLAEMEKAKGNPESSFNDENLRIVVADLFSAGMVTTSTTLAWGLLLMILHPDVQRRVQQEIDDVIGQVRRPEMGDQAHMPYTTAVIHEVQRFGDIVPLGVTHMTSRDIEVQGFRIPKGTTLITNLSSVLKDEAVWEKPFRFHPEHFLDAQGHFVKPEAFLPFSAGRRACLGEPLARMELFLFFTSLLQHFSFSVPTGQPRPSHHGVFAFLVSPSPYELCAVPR
For a further data set, the target named is T1, Cytochrome P450 1A2 (Homo sapiens, UniProt P05177).
T1 sequence (P05177 whole entry): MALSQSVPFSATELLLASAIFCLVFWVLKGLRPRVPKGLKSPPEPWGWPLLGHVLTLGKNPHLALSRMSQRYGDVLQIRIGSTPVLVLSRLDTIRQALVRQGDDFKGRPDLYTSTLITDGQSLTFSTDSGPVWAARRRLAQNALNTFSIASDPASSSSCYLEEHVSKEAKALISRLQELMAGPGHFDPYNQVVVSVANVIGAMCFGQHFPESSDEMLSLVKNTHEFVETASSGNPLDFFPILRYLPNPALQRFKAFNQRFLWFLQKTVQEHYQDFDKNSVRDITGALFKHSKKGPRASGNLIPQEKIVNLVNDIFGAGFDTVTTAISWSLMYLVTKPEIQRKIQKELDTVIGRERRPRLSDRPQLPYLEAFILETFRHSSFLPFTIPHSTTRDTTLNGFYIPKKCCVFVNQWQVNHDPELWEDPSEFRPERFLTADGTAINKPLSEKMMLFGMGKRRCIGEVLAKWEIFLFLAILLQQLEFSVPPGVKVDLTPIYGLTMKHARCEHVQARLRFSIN
Nature of the data set: Inhibition of CYP1A2 (unknown origin) up to 10 uM. It is filed as ADME.

For data set [11], the system named is Hepatitis C virus. The experiment in a line: Antiviral activity against HCV1a infected in clone A and ET-lunet cells assessed as inhibition of viral replication up to 20 uM after 4 days by RT-PCR analysis. Type of data set: functional, organism-based. To be noted: Hepacivirus hominis, subtype 1a.
Data set [12] relates to Hepatitis C virus. Nature of the data set: Antiviral activity against HCV1b infected in clone A and ET-lunet cells assessed as inhibition of viral replication up to 20 uM after 4 days by RT-PCR analysis. To be noted: Hepacivirus hominis, genotype 1b. It is filed as functional, organism-based.

On to `O=C(NCc1cccs1)c1cc2nc(-c3ccco3)cc(C(F)(F)Cl)n2n1` [ANGUIZOLE], for which the EC50 in the data set on Hepatitis C virus [1] turned out to be 0.56 µM; with Hepatitis C virus [2], 0.31 µM.

In [3], `C/C=C/[C@H]1CN(C(=O)c2cc(-c3ccc(F)cc3)on2)[C@@H](CC(C)C)C(=O)N1` came in with a half-life of 17 min. Further, in the data set with Hepatitis C virus [2], the EC90 was 0.06 µM.

In the case of `CC(C)C[C@H]1CN(C(=O)[C@@H]2C[C@H]2c2ccccc2)[C@@H](CC(C)C)C(=O)N1`, the figures for the EC90 with Hepatitis C virus [1] and in the data set on Hepatitis C virus [2] were 1 µM and 0.8 µM, respectively. Besides, the half-maximal cytotoxic concentration (CC50) at 192 h in data set [4], in data set [5], in [6] and in data set [7] was 40 µM throughout.

For `CC(C)C[C@H]1C(=O)N[C@@H](C2CCCC2)CN1C(=O)c1cc(-c2ccc(F)cc2)on1`, in [3], the half-life was determined as 29 min. For the same compound, the EC90 in the data set with Hepatitis C virus [2] is 0.09 µM.

`CC(C)C[C@H]1C(=O)N[C@@H](c2cnco2)CN1C(=O)c1cc(-c2ccc(F)cc2)on1`: the solubility in [8] is 147 µg/mL (≈ 356 µM); in [9], 151 µg/mL (≈ 366 µM). The 90% effect concentration (EC90) was 0.016 µM in the data set on Hepatitis C virus [1] and 0.07 µM with Hepatitis C virus [2]. For the same compound, the “inhibition (INH)” value at Cytochrome P450 3A4, against Cytochrome P450 2C9, at Cytochrome P450 2D6 and on Cytochrome P450 1A2 was “Not Active” throughout. Also, in the data set on Hepatitis C virus [10], the inhibition entry is “inactive”. The same compound displayed a half-life in data set [3] of 40 min.

Compound `CC(C)C[C@H]1C(=O)N[C@@H](c2ccccc2)CN1C(=O)c1cc(-c2ccc(F)cc2)on1` showed a half-life in data set [3] of 54 min. Besides, the EC90 with Hepatitis C virus [2] came out at 0.06 µM.

With `CC(C)C[C@H]1CN(C(=O)/C=C/c2ccc(S(C)(=O)=O)cc2)[C@@H](CC(C)C)C(=O)N1`, the EC90 in the data set on Hepatitis C virus [2] was above 10 µM.

In the case of `CC(C)C[C@H]1CN(C(=O)/C=C/c2ccc(F)c(F)c2)[C@@H](CC(C)C)C(=O)N1`, the EC90 in the data set on Hepatitis C virus [2] came to 1.5 µM.

On to `CC(C)C[C@H]1C(=O)N[C@@H](c2ccccc2F)CN1C(=O)c1cc(-c2ccc(F)cc2)on1`, for which, in the data set with Hepatitis C virus [2], the EC90 is 0.1 µM.

Take `COC(=O)c1ccc(/C=C/C(=O)N2C[C@H](CC(C)C)NC(=O)[C@@H]2CC(C)C)cc1`: in the data set on Hepatitis C virus [2], the concentration for an effect of 90% (EC90) was above 10 µM.

For the compound `CC(C)C[C@@H]1CN(C(=O)[C@@H]2C[C@H]2c2ccccc2)[C@@H](CC(C)C)C(=O)N1`, in the data set on Hepatitis C virus [2], the EC90 is above 10 µM.

For the compound `CC(C)C[C@H]1CN(C(=O)c2noc(-c3ccccc3)n2)[C@@H](CC(C)C)C(=O)N1`, in the data set on Hepatitis C virus [2], the EC90 worked out at 1.4 µM.

Turning to `CC[C@H]1CN(C(=O)c2cc(-c3ccc(F)cc3)on2)[C@@H](CC(C)C)C(=O)N1`, the EC90 with Hepatitis C virus [2] turned out to be 0.71 µM.

As for `CC(C)C[C@H]1CN(C(=O)c2cc(-c3ccccc3)on2)[C@@H](CC(C)C)C(=O)N1`, in the data set on Hepatitis C virus [2], the EC90 is 1.1 µM.

Take `CC(C)C[C@H]1CN(C(=O)c2c[nH]c(-c3ccccc3)n2)[C@@H](CC(C)C)C(=O)N1`: the EC90 in the data set on Hepatitis C virus [2] was above 10 µM.

As for `CC(C)C[C@H]1CN(C(=O)c2coc(-c3ccccc3)n2)[C@@H](CC(C)C)C(=O)N1`, in the data set with Hepatitis C virus [2], the EC90 was above 10 µM.

With `CCc1cc2c(cc1F)c(C#N)c(-c1ccc(S(=O)(=O)N[C@@H](C)C(F)(F)F)cn1)n2-c1ncccn1`, in the data set on Hepatitis C virus [2], the EC50 came to 0.0017 µM.

Regarding `CC(C)C[C@H]1CN(C(=O)c2cc(-c3ccc(F)cc3F)on2)[C@@H](CC(C)C)C(=O)N1`, in the data set with Hepatitis C virus [2], the EC90 is 0.68 µM.

As for `CC(C)C[C@H]1C(=O)N[C@@H](c2cccs2)CN1C(=O)c1cc(-c2ccc(F)cc2)on1`, the solubility in data set [8] and in data set [9] was 0.2 µg/mL (≈ 0.468 µM) throughout. In addition, the EC90 is 0.022 µM in the data set on Hepatitis C virus [1] and 0.006 µM in the data set on Hepatitis C virus [2]. For the same compound, the “inhibition (INH)” value on Cytochrome P450 3A4, at Cytochrome P450 2C9, against Cytochrome P450 2D6 and at Cytochrome P450 1A2 was “Not Active” throughout. The inhibition result with Hepatitis C virus [10] is “inactive”. This compound also displayed a half-life in data set [3] of 120 min.

Take `CC(C)C[C@H]1C(=O)N[C@@H](c2ccc[nH]2)CN1C(=O)c1cc(-c2ccc(F)cc2)on1`: the EC90 in the data set with Hepatitis C virus [2] is 0.68 µM.

Consider `CC(C)C[C@H]1C(=O)N[C@@H](c2cc[nH]c2)CN1C(=O)c1cc(-c2ccc(F)cc2)on1`, for which, in the data set on Hepatitis C virus [2], the 90% effect concentration (EC90) was found to be 0.063 µM.

As to `CC(C)C[C@H]1C(=O)N[C@@H](C2CC2)CN1C(=O)c1cc(-c2ccc(F)cc2)on1`, the EC90 with Hepatitis C virus [2] was determined as 1.1 µM.

With `CC(C)C[C@H]1CN(C(=O)[C@H]2C[C@@H]2c2ccccc2)[C@@H](CC(C)C)C(=O)N1`, the EC90 in the data set on Hepatitis C virus [1] and with Hepatitis C virus [2] was above 10 µM each time. The inhibition result in the data set on Hepatitis C virus [11] and in the data set with Hepatitis C virus [12] was “inactive” throughout.

For `CC(C)C[C@H]1C(=O)N[C@@H](C2CCC2)CN1C(=O)c1cc(-c2ccc(F)cc2)on1`, the EC90 in the data set with Hepatitis C virus [2] came out at 0.69 µM.

In the case of `CC(C)C[C@H]1CN(C(=O)[C@@H]2C[C@H]2c2ccccc2)[C@H](CC(C)C)C(=O)N1`, in the data set with Hepatitis C virus [2], the 90% effect concentration (EC90) is above 10 µM.

Regarding `CC(C)C[C@H]1CN(C(=O)[C@@H]2C[C@H]2c2ccccc2)[C@@H](CC(C)C)CN1`, the EC90 in the data set on Hepatitis C virus [2] is above 10 µM.

A word on the EC50: it is the midpoint of the concentration-response curve. By half-life is commonly meant the time needed for the level to fall by half in the phase considered. A higher half-life goes with slow loss. What is called EC90 is the concentration needed for an effect of 90%. For orientation: CC50 means the concentration at which the toxic effect on the cells reaches its halfway point. A lower CC50 goes with greater toxicity to the cells. By solubility is commonly meant the concentration that dissolves in the medium under given conditions. A higher solubility goes with much dissolved substance.
